Test [1] has as its target first PHD finger of autoimmune regulator (AIRE-PHD1), wild type (human) (UniProt O43918). The test is described as follows: other fluorescence titration.
For test [2] the target is unchanged. The test is described as follows: ITC. For orientation: ITC needs no label: the signal is the heat of the interaction.
For test [3], the target named is T1, AIRE-PHD1 wild type (Homo sapiens, UniProt O43918).
T1 sequence (O43918 293-354): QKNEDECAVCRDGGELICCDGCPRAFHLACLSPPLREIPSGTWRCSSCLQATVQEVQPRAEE
The test can be described thus: Isothermal titration calorimetry. As to conditions: for ΔG / −TΔS: AIRE-PHD1 wt, ITC 23°C, pH 7.2, duplicate, ND = not detectable. Format: binding.

Test [4] concerns the target T1, AIRE-PHD1 wild type. The test can be described thus: Tryptophan fluorescence titration. Format: binding.
Test [5] concerns the target T2, AIRE-PHD1 Glu298Ala (Homo sapiens, UniProt O43918, E298A).
T2 sequence (O43918 293-354 E298A): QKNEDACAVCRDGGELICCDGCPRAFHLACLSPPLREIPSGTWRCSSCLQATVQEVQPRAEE
The test is described as follows: Isothermal titration calorimetry. To be noted: AIRE-PHD1 Glu298Ala mutant, ITC 23°C, pH 7.2. Format: binding. The essentials: (§1)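 Recombinant AIRE-PHD1 (Gln293–Glu354) point mutants, made by overlap-extension PCR and mass-verified by MALDI, at 40–85 μM in 20 mM phosphate, 150 mM NaCl, 2 mM β-mercaptoethanol, 50 μM ZnCl2, pH 7.2. Synthetic H3 1–10 peptides (0.54–2.5 mM) were injected 28–57 times at 15 min spacing, 23°C, stirring 307 rpm. Heats were corrected for dilution and fitted to a one-site model by nonlinear least squares. Run in duplicate.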

In test [6] the target is T3, AIRE-PHD1 Glu307Ala (Homo sapiens, UniProt O43918, E307A).
T3 sequence (O43918 293-354 E307A): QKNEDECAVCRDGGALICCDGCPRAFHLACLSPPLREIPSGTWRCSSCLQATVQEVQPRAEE
The test is described as follows: Isothermal titration calorimetry. Format: binding. As to conditions: AIRE-PHD1 Glu307Ala mutant, ITC 23°C, pH 7.2. The essentials: as §1

In test [7] the target is T1, AIRE-PHD1 wild type. To be noted: AIRE-PHD1 wt, ITC; previous experiments; ref [22]; cited from earlier work.
The target in test [8] is T4, AIRE-PHD1 Asp304Ala (Homo sapiens, UniProt O43918, D304A).
T4 sequence (O43918 293-354 D304A): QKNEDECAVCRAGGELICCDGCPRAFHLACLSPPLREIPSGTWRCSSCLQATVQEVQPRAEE
The test can be described thus: Isothermal titration calorimetry. It is filed as binding. As to conditions: AIRE-PHD1 Asp304Ala mutant, ITC 23°C, pH 7.2. The essentials:
as §1

Test [9] relates to GST-AIRE-PHD1. The test can be described thus: Peptide pull-down / in vitro binding assays. Set-up: species or system human. To be noted: in vitro: fluorescence titrations, ITC and peptide pull-down assays.
In test [10] the target is T5, first PHD finger of autoimmune regulator (AIRE-PHD1), wild type (human, UniProt O43918 293-354).
T5 sequence (looked up): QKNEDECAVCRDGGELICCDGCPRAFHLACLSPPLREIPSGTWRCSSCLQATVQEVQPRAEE
The test can be described thus: ITC.

In test [11] the target is T5, first PHD finger of autoimmune …. The test can be described thus: other fluorescence titration.
Test [12] has as its target T6, AIRE-PHD1 Glu307Ala (human, UniProt O43918 293-354, Glu307Ala).
T6 sequence (looked up): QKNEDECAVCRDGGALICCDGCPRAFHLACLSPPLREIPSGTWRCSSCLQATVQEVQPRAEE
The test is described as follows: ITC.

In test [13] the target is T7, AIRE-PHD1 Asp304Ala (human, UniProt O43918 293-354, Asp304Ala).
T7 sequence (looked up): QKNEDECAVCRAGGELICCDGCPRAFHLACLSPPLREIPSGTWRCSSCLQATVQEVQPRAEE
The test can be described thus: ITC.

Test [14] addresses T8, AIRE-PHD1 Glu298Ala (human, UniProt O43918 293-354, Glu298Ala).
T8 sequence (looked up): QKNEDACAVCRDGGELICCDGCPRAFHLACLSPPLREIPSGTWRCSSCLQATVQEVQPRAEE
The test is described as follows: ITC.

Test [15] addresses T6, AIRE-PHD1 Glu307Ala. The test can be described thus: other fluorescence titration.
For test [16], the target named is T7, AIRE-PHD1 Asp304Ala. The test can be described thus: other fluorescence titration.
The target of test [17] is T8, AIRE-PHD1 Glu298Ala. The test can be described thus: other fluorescence titration.

Read-outs that look alike come from different tables or passages of the source.

A word on the Kd: it is a measure of binding affinity in units of concentration. The low end stands for a tighter complex, the high end for a looser complex. Turning to “histone H3 peptide (1-10) phosphorylated at S10, H3S10PhK4me0”, the Kd in test [1] was found to be 7.6 µM; in test [2] it was 24.7 µM.

As for “histone H3 peptide (1-10) mono-methylated at R2, H3R2me1K4me0”, the Kd in [1] is 248 µM. In test [2], this molecule had a Kd of 199 µM and a dH of -4.6 kcal/mol.

Consider `C[C@H](N)C(=O)N[C@@H](CCCNC(=N)N)C(=O)N[C@H](C(=O)N[C@@H](CCCCN)C(=O)N[C@@H](CCC(N)=O)C(=O)N[C@H](C(=O)N[C@@H](C)C(=O)N[C@@H](C)C(=O)N[C@@H](CCCCN)C(=O)N[C@@H](CO)C(=O)O)[C@@H](C)O)[C@@H](C)O` [H3R8AK4me0], for which, in test [3], the ΔG is -5.8 ± 0.3 kcal/mol and the “−TΔS” value came to 1.6 ± 0.3 kcal/mol.

Consider `C[C@H](N)C(=O)N[C@@H](CCCNC(=N)N)C(=O)N[C@H](C(=O)N[C@@H](CCCCN)C(=O)N[C@@H](CCC(N)=O)C(=O)N[C@H](C(=O)N[C@@H](C)C(=O)N[C@@H](CCCNC(=N)N)C(=O)N[C@@H](CCCCN)C(=O)N[C@@H](COP(=O)(O)O)C(=O)O)[C@@H](C)O)[C@@H](C)O` [H3S10Ph K4me0], for which, in test [3], the Kd stood at 24.7 ± 0.2 µM, the ΔG is -6.3 ± 0.1 kcal/mol and the “−TΔS” value is on record as 3.3 ± 0.1 kcal/mol. Further, the Kd in test [4] was 7.6 ± 1.2 µM.

As to `C[C@H](N)C(=O)N[C@@H](CCCNC(=N)N)C(=O)N[C@H](C(=O)N[C@@H](CCCCN)C(=O)N[C@@H](CCC(N)=O)C(=O)N[C@H](C(=O)N[C@@H](C)C(=O)N[C@@H](CCCNC(=N)N)C(=O)N[C@@H](CCCCN)C(=O)N[C@@H](CO)C(=O)O)[C@@H](C)O)[C@@H](C)O` [H3K4me0], the ΔG was -5.9 ± 0.1 kcal/mol in [5], -5.9 ± 0.1 kcal/mol in [6], -7.1 ± 0.1 kcal/mol in test [7] and -5.2 ± 0.4 kcal/mol in test [8]. For the same molecule, the ΔH is -7.2 ± 0.1 kcal/mol in test [5], -6.7 ± 0.1 kcal/mol in test [6], -9.3 ± 0.1 kcal/mol in test [7] and -5.3 ± 0.4 kcal/mol in test [8]. The “−TΔS” value in test [5] was 1.3 ± 0.1 kcal/mol; in test [6], 0.7 ± 0.1 kcal/mol; in [7] it was 2.2 ± 0.1 kcal/mol; in test [8], 0.1 ± 0.4 kcal/mol.

Turning to “H3R2me2asK4me0: H3 1-10 peptide, asymmetric di-methylation of R2”, the “AIRE-PHD1 binding (in words)” value in test [9] is recorded as “strongly reduced AIRE-PHD1 binding”.

For the molecule ARTKQTAAKS [mutant histone H3 peptide (1-10) H3R8AK4me0], the values for the Kd in [10] and in test [11] were 55.9 µM and 52.8 ± 4.9 µM, respectively. The molecule also returned a dH in test [10] of -7.3 ± 0.3 kcal/mol.

As to ARTKQTARKS [non-modified histone H3 tail peptide H3K4me0 (residues 1-10)], the Kd in test [12] was 40.6 ± 0.5 µM; in test [13], 123 ± 6.7 µM; in [14], 43.4 ± 0.5 µM; in [15], 19 ± 2.4 µM; in [16], 80 µM; in test [17], 28.1 ± 2.1 µM. For the same molecule, the dH in test [12] is -6.7 ± 0.1 kcal/mol; in test [13] it was -5.3 ± 0.4 kcal/mol; in [14] it was -7.2 ± 0.1 kcal/mol.

The values are drawn from paper PMC2685098 (Nucleic Acids Research, 2009).
